Active and inactive are the calls of the source. The rule behind the calls is not given here. Bounds are passed on as bounds.

One assay relates to Trypanosoma cruzi. Put plainly: Trypanocidal activity against Trypanosoma cruzi Tulahuen C4 trypomastigotes infected in mouse macrophage by reporter dye assay. The format is functional, organism-based.
In the next assay the test system is Leishmania donovani. Put plainly: Antileishmanial activity against Leishmania donovani MHOMET-67/L82 amastigotes infected in mouse macrophage by reporter dye assay. The format is functional, organism-based.
In assay [1] the test system is Trypanosoma brucei rhodesiense. Kind of assay: Trypanocidal activity against Trypanosoma brucei rhodesiense STIB 900 […] by reporter dye assay. The assay is classed as functional, organism-based.
In another assay the test system is Plasmodium falciparum. Kind of assay: Antiplasmodial activity against chloroquine and pyrimethamine-resistant Plasmodium falciparum K1 […] by reporter dye assay. The assay is classed as functional, organism-based.
The next assay relates to L6. Put plainly: Cytotoxicity against rat L6 cells. The assay is classed as cell-based.
Assay [2] relates to Leishmania major. Kind of assay: Biphasic antileishmanial activity against Leishmania major promastigotes by alamar blue fluorescent dye assay. The assay is classed as functional, organism-based. (The colour change of resazurin is a common sign of viable cells or microbes.)
Assay [3] can be described thus: Cytotoxicity against HEK293T cells after 16 hrs by alamar blue staining. The format is cell-based. Conditions: Homo sapiens, HEK-293T. An outline of the steps: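 HEK 293T cells were seeded at 3×10^4/well in DMEM with 10% newborn bovine serum, 2 mM L-glutamax and 1% penicillin-streptomycin, and left to adhere for 3 h at 37°C under 5% CO2. Medium with serial drug dilutions (500 to 0.24 μM in the added medium) was then given for 16 h. Resazurin followed for a further 24 h, read by fluorescence (ex 530/em 590 nm). IC50 values came from ≥3 independent experiments.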

Assay [4] in a line: Inhibition of [3H]hypoxanthine uptake at Trypanosoma brucei brucei 427 H2 transporter expressed in human erythrocytes by fluid scintillation counting. The assay is classed as cell-based.
Assay [5] has as its system Trypanosoma brucei brucei. Kind of assay: Trypanostatic activity against Trypanosoma brucei brucei s427 by alamar blue fluorescent dye assay. The format is functional. Conditions: read-out: ED50 (the source's name).
Assay [6] relates to Trypanosoma brucei brucei. Kind of assay: Trypanocidal activity against Trypanosoma brucei brucei s427 by alamar blue fluorescent dye assay. The assay is classed as functional. To be noted: read-out: ED50 (the source's name).
Assay [7] deals with Leishmania major. Kind of assay: Leishmanistatic activity against Leishmania major promastigotes by alamar blue fluorescent dye assay. The assay is classed as functional. To be noted: read-out: ED50 (the source's name).
The subject of assay [8] is Leishmania major. Put plainly: Leishmanicidal activity against Leishmania major promastigotes by alamar blue fluorescent dye assay. The format is functional. To be noted: read-out: ED50 (the source's name).
In a further assay the test system is Leishmania mexicana. Kind of assay: Antiprotozoal activity against axenic Leishmania mexicana amastigotes by alamar blue fluorescent dye assay. The format is functional, organism-based.
In assay [9] the test system is Trypanosoma brucei brucei. Kind of assay: Inhibition of Trypanosoma brucei brucei 427 P1 transporter-mediated [3H]adenosine uptake by fluid scintillation counting in presence of 100 uM adenine.
Assay [10] is described as follows: Inhibition of Trypanosoma brucei brucei 427 P2 transporter-mediated [3H]adenosine uptake by fluid scintillation counting in presence of 100 uM inosine.
Assay [11] concerns Trypanosoma brucei brucei. Put plainly: Biphasic antitrypanosomal activity against Trypanosoma brucei brucei s427 by alamar blue fluorescent dye assay. The assay is classed as functional, organism-based.

Regarding `OC[C@H]1O[C@@H](n2cnc3c(NC4CCCC4)nc(NCCC4CNc5ccccc54)nc32)[C@H](O)[C@@H]1O` (some centres not stated), the 50% inhibitory concentration (IC50) (usually the point on the concentration scale where inhibition reaches its midpoint) in the assay on Trypanosoma cruzi was < 30 µM; with Leishmania donovani, < 30 µM; in assay [1] it was 20.8 µM; in the assay with Plasmodium falciparum, > 10 µM; in the assay with L6 it was 48.4 µM.

In the case of `CCCCCNc1nc(NCCCCC)c2ncn([C@@H]3O[C@H](CO)[C@@H](O)[C@H]3O)c2n1`, the IC50 was < 30 µM in the assay with Trypanosoma cruzi; < 30 µM in the assay with Leishmania donovani; 6.47 µM in assay [1]; > 10 µM in the assay with Plasmodium falciparum; > 200 µM in the assay on L6.

`N=C(N)c1ccc(OCCCCCOc2ccc(C(=N)N)cc2)cc1` [PENTAMIDINE] gave an IC50 in the assay with Leishmania major [2] of 3.52 µM.

Consider `CCCNc1nc(NCCc2ccccc2)c2ncn([C@@H]3O[C@H](CO)[C@@H](O)[C@H]3O)c2n1`, for which the IC50 is < 30 µM in the assay with Trypanosoma cruzi; < 30 µM with Leishmania donovani; 14.2 µM in assay [1]; > 10 µM with Plasmodium falciparum; > 200 µM with L6.

Turning to `OC(c1cc(C(F)(F)F)nc2c(C(F)(F)F)cccc12)C1CCCCN1` (configuration not stated) [MEFLOQUINE], the figures for the IC50 in the assay on Trypanosoma cruzi, in the assay with Leishmania donovani and with L6 were < 30 µM, < 30 µM and 4.76 µM, respectively.

Take `OC[C@H]1O[C@@H](n2cnc3c(NC4CC4)nc(NC4CCCC4)nc32)[C@H](O)[C@@H]1O`: the IC50 in assay [1] is 1.84 µM; with Plasmodium falciparum it was > 10 µM; in assay [3], > 500 µM.

For `OC[C@H]1O[C@@H](n2cnc3c(Nc4ccccc4)nc(NCCOCc4ccccc4)nc32)[C@H](O)[C@@H]1O`, the IC50 in the assay on Trypanosoma cruzi was < 30 µM; in the assay on Leishmania donovani, < 30 µM; in [1], 8.43 µM; with Plasmodium falciparum, 7.38 µM; in the assay on L6 it was 53.8 µM.

`OC[C@H]1O[C@@H](n2cnc3c(NC4CCCC4)nc(NC4CCCCC4)nc32)[C@H](O)[C@@H]1O`: the IC50 in assay [1] was determined as 0.49 µM; with Plasmodium falciparum, 9.05 µM; in assay [3], 228 µM.

As to `COc1nc(Nc2ccccc2)c2ncn([C@@H]3O[C@H](CO)[C@@H](O)[C@H]3O)c2n1`, the IC50 is < 30 µM in the assay on Trypanosoma cruzi, < 30 µM with Leishmania donovani, 83.3 µM in [1] and > 10 µM in the assay on Plasmodium falciparum.

`OC[C@H]1O[C@@H](n2cnc3c(NCCC(c4ccccc4)c4ccccc4)nc(NCCC4CNc5ccccc54)nc32)[C@H](O)[C@@H]1O` (some centres not stated): the IC50 with Trypanosoma cruzi is < 30 µM; in the assay on Leishmania donovani it was < 30 µM; in [1] it was 25.1 µM; with Plasmodium falciparum, 1.83 µM.

For the molecule `c1nc2nc(NC3CCCC3)nc(NC3CCCC3)c2[nH]1`, in [4], the affinity, expressed as Ki, was 33.4 µM. The EC50 in assay [5] worked out at 26 nM; in assay [6], 23.4 µM; in the assay on Leishmania major [7], 15 nM; in the assay with Leishmania major [8], 15.1 µM. Further, the IC50 in the assay on Leishmania mexicana came to 15.2 µM.

In the case of `OC[C@H]1O[C@@H](n2cnc3c(NC4CCCC4)nc(NC4CC4)nc32)[C@H](O)[C@@H]1O`, the results for the IC50 (in [1]; in the assay on Plasmodium falciparum; in [3]) were 1.43 µM, > 10 µM and > 500 µM, respectively.

In the case of `Nc1ncnc2c1ncn2[C@H]1C[C@H](O)[C@@H](CO)O1` [DEOXYADENOSINE], the inhibition entry in assay [9] is “inactive”. Further, in assay [10], the inhibitory constant (Ki) (in general, a measure of affinity in units of concentration, obtained from inhibition or displacement) is 0.23 µM.

As for `OC[C@H]1O[C@@H](n2cnc3c(NC4CCCC4)nc(NCCc4cnc[nH]4)nc32)[C@H](O)[C@@H]1O`, the IC50 in the assay on Trypanosoma cruzi was < 30 µM; with Leishmania donovani it was < 30 µM; in [1], 37.8 µM; in the assay with Plasmodium falciparum it was > 10 µM.

Turning to `OC[C@H]1O[C@@H](n2cnc3c(NC4CCCC4)nc(NCCOCc4ccccc4)nc32)[C@H](O)[C@@H]1O`, the IC50 with Trypanosoma cruzi is < 30 µM; with Leishmania donovani it was < 30 µM; in assay [1], 4.19 µM; in the assay with Plasmodium falciparum, > 10 µM; in the assay on L6, 78.8 µM.

As for `CCCCNc1nc(NC2CCCC2)nc2c1ncn2[C@@H]1O[C@H](CO)[C@@H](O)[C@H]1O`, the concentration for half-maximal inhibition (IC50) in assay [1] is 0.64 µM; with Plasmodium falciparum, > 10 µM; in assay [3], > 500 µM. The inhibition entry in assay [9] was “inactive”. In addition, the Ki in [10] turned out to be 9 µM.

`OC[C@H]1O[C@@H](n2cnc3c(NCc4cccc(I)c4)nc(NCCC4CNc5ccccc54)nc32)[C@H](O)[C@@H]1O` (some centres not stated): the IC50 in the assay on Trypanosoma cruzi is < 30 µM; in the assay with Leishmania donovani it was < 30 µM; in assay [1], 20 µM; in the assay with Plasmodium falciparum it was > 10 µM.

On to `OC[C@H]1O[C@@H](n2cnc3c(NC4CCCCCC4)nc(NC4CCCC4)nc32)[C@H](O)[C@@H]1O`, for which the 50% inhibitory concentration (IC50) in assay [1] is 0.71 µM; in the assay on Plasmodium falciparum, 8.95 µM; in assay [3], > 500 µM.

In the case of `OC[C@H]1O[C@@H](n2cnc3c(NCCC(c4ccccc4)c4ccccc4)nc(NCCOCc4ccccc4)nc32)[C@H](O)[C@@H]1O`, the IC50 is < 30 µM in the assay with Trypanosoma cruzi, < 30 µM in the assay with Leishmania donovani, 27.7 µM in assay [1] and 3.06 µM in the assay with Plasmodium falciparum.

`N=C(N)c1ccc(/N=N/Nc2ccc(C(=N)N)cc2)cc1` [DIMINAZENE]: the 50% inhibitory concentration (IC50) in [11] was determined as 107 nM.

`OC[C@H]1O[C@@H](n2cnc3c(Nc4ccccc4)nc(NC4CCCC4)nc32)[C@H](O)[C@@H]1O`: the IC50 is < 30 µM in the assay with Trypanosoma cruzi; < 30 µM in the assay on Leishmania donovani; 2.06 µM in [1]; 6.06 µM with Plasmodium falciparum; 36.3 µM in the assay with L6.

For `COc1nc(NC2CCCC2)c2ncn([C@@H]3O[C@H](CO)[C@@H](O)[C@H]3O)c2n1`, the IC50 is < 30 µM with Trypanosoma cruzi; < 30 µM in the assay with Leishmania donovani; 32.9 µM in assay [1]; > 10 µM in the assay on Plasmodium falciparum; 51.6 µM in the assay on L6.

For the molecule `OC[C@H]1O[C@@H](n2cnc3c(Nc4ccccc4)nc(NCCC4CNc5ccccc54)nc32)[C@H](O)[C@@H]1O` (some centres not stated), the IC50 in the assay with Trypanosoma cruzi was < 30 µM; in the assay on Leishmania donovani it was < 30 µM; in assay [1] it was 18.8 µM; with Plasmodium falciparum, 5.55 µM; in the assay on L6 it was 13.2 µM.

`OC[C@H]1O[C@@H](n2cnc3c(NC4CCCCC4)nc(NC4CCCC4)nc32)[C@H](O)[C@@H]1O`: the values for the IC50 (in assay [1]; in the assay with Plasmodium falciparum; in assay [3]) were 0.71 µM, > 10 µM and > 500 µM, respectively.

As to `OC[C@H]1O[C@@H](n2cnc3c(NCc4cccc(I)c4)nc(NC4CCCC4)nc32)[C@H](O)[C@@H]1O`, the IC50 with Trypanosoma cruzi is < 30 µM; in the assay with Leishmania donovani, < 30 µM; in assay [1] it was 5.44 µM; with Plasmodium falciparum it was > 10 µM; with L6, 51.7 µM.

Take `OC[C@H]1O[C@@H](n2cnc3c(NC4CCCC4)nc(NC4CCCCCC4)nc32)[C@H](O)[C@@H]1O`: the IC50 in assay [1] was 3.06 µM; in the assay on Plasmodium falciparum, 6.79 µM; in [3], 167 µM.

For `OC[C@H]1O[C@@H](n2cnc3c(NC4CCCC4)nc(NC4CCCC4)nc32)[C@H](O)[C@@H]1O`, the 50% inhibitory concentration (IC50) was 0.4 µM in assay [1]; > 10 µM in the assay on Plasmodium falciparum; 97.3 µM with L6; > 500 µM in assay [3]; 9.01 µM in the assay on Leishmania mexicana. The inhibition result in [9] was “inactive”. Moreover, the Ki in assay [10] was 20 µM. The EC50 was 166 nM in [5], 15.7 µM in assay [6], 10 nM in the assay on Leishmania major [7] and 9.07 µM in the assay on Leishmania major [8].

The record behind these values is ChEMBL document CHEMBL1137633, “2,N6-disubstituted adenosine analogs with antitrypanosomal and antimalarial activities” (Antimicrob Agents Chemother, 2007).
